{"source": "ChEMBL document CHEMBL5724801", "about": "“EUbOPEN Chemogenomics Library - Multiplex” (2024)", "key": {"[1]": {"tested_on": "HEK-293T", "test": "Multiplex assay against HEK293T", "assay_type": "toxicity, cell-based", "conditions": "human", "procedure,_shortened": "(§1)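 Values for tubulin, mitochondrial-mass and membrane-permeability phenotypes are per cents of cells with healthy nuclei. These cells were identified by CellPathfinder machine-learning gating of live cells that had been stained at seeding with Hoechst33342, BioTracker Green Microtubule Cytoskeleton Dye, MitoTracker Red and Annexin V Alexa Fluor 680 and imaged on a CQ1 microscope at 37°C and 5% CO2 after compound addition. The gating first set Hoechst high-intensity objects apart from normal cells, then split normal cells into healthy, pyknosed or fragmented nuclei, and pyknosed cells into mitotic or apoptotic.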"}, "[2]": {"tested_on": "Fibroblast", "test": "Multiplex assay against human fibroblast", "assay_type": "toxicity, cell-based", "procedure,_shortened": "as §1"}, "[3]": {"conditions": "12 h, 1 µM, compound concentration 1 uM"}, "[4]": {"conditions": "12 h, 10 µM, compound concentration 10 uM"}, "[5]": {"conditions": "24 h, 1 µM, compound concentration 1 uM"}, "[6]": {"conditions": "24 h, 10 µM, compound concentration 10 uM"}, "[7]": {"conditions": "48 h, 1 µM, compound concentration 1 uM"}, "[8]": {"conditions": "48 h, 10 µM, compound concentration 10 uM"}}, "note": "Several values for one entry are separate records, joined by “and”; a condition that tells them apart may be missing. Equal entries are not always repeated.", "data": [{"smiles": "COc1cc2ncnc(Nc3ccc(Oc4ccccc4)cc3C)c2cc1OC.Cl", "values": [{"measurement": "Population Apoptotic (%)", "setting": "[1]; [3]", "result": "9.24% and 8.93%"}, {"measurement": "Population Fragmented Nuclei (%)", "setting": "[1]; [3]", "result": "2.79% and 1.37%"}, {"measurement": "Population Healthy Nuclei (%)", "setting": "[1]; [3]", "result": "50.51% and 21.92%"}, {"measurement": "Population Hoechst High Intensity Objects (%)", "setting": "[1]; [3]", "result": 0, "unit": "%"}, {"measurement": "Population Membrane Permeable-Phenotype (%)", "setting": "[1]; [3]", "result": "1.51% and 0%"}, {"measurement": "Population Mitochondria Different-Phenotype (%)", "setting": "[1]; [3]", "result": "24.62% and 9.38%"}, {"measurement": "Population Mitotic Cells (%)", "setting": "[1]; [3]", "result": "90.76% and 91.07%"}, {"measurement": "Population Normal (%)", "setting": "[1]; [3]", "result": 100, "unit": "%"}, {"measurement": "Population Pyknosed Nuclei (%)", "setting": "[1]; [3]", "result": "46.7% and 76.71%"}, {"measurement": "Population Tubulin-Different-Phenotype (%)", "setting": "[1]; [3]", "result": "6.53% and 18.75%"}, {"measurement": "Total Cell Count", "setting": "[1]; [3]", "result": "394 and 146"}, {"measurement": "Population Apoptotic (%)", "setting": "[1]; [4]", "result": "10.53% and 18.75%"}, {"measurement": "Population Fragmented Nuclei (%)", "setting": "[1]; [4]", "result": "1.92% and 2.05%"}, {"measurement": "Population Hoechst High Intensity Objects (%)", "setting": "[1]; [4]", "result": 0, "unit": "%"}, {"measurement": "Population Membrane Permeable-Phenotype (%)", "setting": "[1]; [4]", "result": "0.6% and 0%"}, {"measurement": "Population Mitochondria Different-Phenotype (%)", "setting": "[1]; [4]", "result": "17.86% and 20%"}, {"measurement": "Population Mitotic Cells (%)", "setting": "[1]; [4]", "result": "89.47% and 81.25%"}, {"measurement": "Population Normal (%)", "setting": "[1]; [4]", "result": 100, "unit": "%"}, {"measurement": "Population Pyknosed Nuclei (%)", "setting": "[1]; [4]", "result": "52.05% and 87.67%"}, {"measurement": "Total Cell Count", "setting": "[1]; [4]", "result": "365 and 146"}, {"measurement": "Population Apoptotic (%)", "setting": "[1]; [5]", "result": "18.7% and 16.84%"}, {"measurement": "Population Fragmented Nuclei (%)", "setting": "[1]; [5]", "result": "0.78% and 1.86%"}, {"measurement": "Population Healthy Nuclei (%)", "setting": "[1]; [5]", "result": "80.12% and 39.13%"}, {"measurement": "Population Hoechst High Intensity Objects (%)", "setting": "[1]; [5]", "result": 0, "unit": "%"}, {"measurement": "Population Membrane Permeable-Phenotype (%)", "setting": "[1]; [5]", "result": "2.13% and 1.59%"}, {"measurement": "Population Mitochondria Different-Phenotype (%)", "setting": "[1]; [5]", "result": "8.53% and 7.94%"}, {"measurement": "Population Mitotic Cells (%)", "setting": "[1]; [5]", "result": "81.3% and 83.16%"}, {"measurement": "Population Normal (%)", "setting": "[1]; [5]", "result": 100, "unit": "%"}, {"measurement": "Population Tubulin-Different-Phenotype (%)", "setting": "[1]; [5]", "result": "10.85% and 3.17%"}, {"measurement": "Population Apoptotic (%)", "setting": "[1]; [6]", "result": "30.37% and 35.11%"}, {"measurement": "Population Fragmented Nuclei (%)", "setting": "[1]; [6]", "result": "2.24% and 2.6%"}, {"measurement": "Population Hoechst High Intensity Objects (%)", "setting": "[1]; [6]", "result": "0.22% and 0%"}, {"measurement": "Population Membrane Permeable-Phenotype (%)", "setting": "[1]; [6]", "result": "0.66% and 0%"}, {"measurement": "Population Mitochondria Different-Phenotype (%)", "setting": "[1]; [6]", "result": "13.58% and 21.05%"}, {"measurement": "Population Mitotic Cells (%)", "setting": "[1]; [6]", "result": "69.63% and 64.89%"}, {"measurement": "Population Normal (%)", "setting": "[1]; [6]", "result": "99.78% and 100%"}, {"measurement": "Population Pyknosed Nuclei (%)", "setting": "[1]; [6]", "result": "30.2% and 85.06%"}, {"measurement": "Total Cell Count", "setting": "[1]; [6]", "result": "448 and 154"}, {"measurement": "Population Fragmented Nuclei (%)", "setting": "[1]; [7]", "result": "2.53% and 2.04%"}, {"measurement": "Population Healthy Nuclei (%)", "setting": "[1]; [7]", "result": "85.42% and 68.88%"}, {"measurement": "Population Hoechst High Intensity Objects (%)", "setting": "[1]; [7]", "result": "0.14% and 0%"}, {"measurement": "Population Membrane Permeable-Phenotype (%)", "setting": "[1]; [7]", "result": "4.9% and 2.96%"}, {"measurement": "Population Mitochondria Different-Phenotype (%)", "setting": "[1]; [7]", "result": "14.29% and 17.78%"}, {"measurement": "Population Mitotic Cells (%)", "setting": "[1]; [7]", "result": "92.22% and 73.68%"}, {"measurement": "Population Normal (%)", "setting": "[1]; [7]", "result": "99.86% and 100%"}, {"measurement": "Population Pyknosed Nuclei (%)", "setting": "[1]; [7]", "result": "12.06% and 29.08%"}, {"measurement": "Population Apoptotic (%)", "setting": "[1]; [8]", "result": "20.37% and 26.73%"}, {"measurement": "Population Fragmented Nuclei (%)", "setting": "[1]; [8]", "result": "1.69% and 2.03%"}, {"measurement": "Population Healthy Nuclei (%)", "setting": "[1]; [8]", "result": "77.27% and 46.7%"}, {"measurement": "Population Hoechst High Intensity Objects (%)", "setting": "[1]; [8]", "result": 0, "unit": "%"}, {"measurement": "Population Membrane Permeable-Phenotype (%)", "setting": "[1]; [8]", "result": "2.35% and 1.09%"}, {"measurement": "Population Mitochondria Different-Phenotype (%)", "setting": "[1]; [8]", "result": "53.61% and 47.83%"}, {"measurement": "Population Mitotic Cells (%)", "setting": "[1]; [8]", "result": "79.63% and 73.27%"}, {"measurement": "Population Normal (%)", "setting": "[1]; [8]", "result": 100, "unit": "%"}, {"measurement": "Population Pyknosed Nuclei (%)", "setting": "[1]; [8]", "result": "21.04% and 51.27%"}, {"measurement": "Population Apoptotic (%)", "setting": "[2]; [3]", "result": "11.11% and 23.33%"}, {"measurement": "Population Fragmented Nuclei (%)", "setting": "[2]; [3]", "result": "12.3% and 7.85%"}, {"measurement": "Population Healthy Nuclei (%)", "setting": "[2]; [3]", "result": "63.64% and 76.44%"}, {"measurement": "Population Hoechst High Intensity Objects (%)", "setting": "[2]; [3]", "result": 0, "unit": "%"}, {"measurement": "Population Membrane Permeable-Phenotype (%)", "setting": "[2]; [3]", "result": "5.04% and 3.42%"}, {"measurement": "Population Mitochondria Different-Phenotype (%)", "setting": "[2]; [3]", "result": "8.4% and 12.33%"}, {"measurement": "Population Mitotic Cells (%)", "setting": "[2]; [3]", "result": "88.89% and 76.67%"}, {"measurement": "Population Normal (%)", "setting": "[2]; [3]", "result": 100, "unit": "%"}, {"measurement": "Population Pyknosed Nuclei (%)", "setting": "[2]; [3]", "result": "24.06% and 15.71%"}, {"measurement": "Population Tubulin-Different-Phenotype (%)", "setting": "[2]; [3]", "result": "15.13% and 13.7%"}, {"measurement": "Total Cell Count", "setting": "[2]; [3]", "result": "187 and 191"}, {"measurement": "Population Apoptotic (%)", "setting": "[2]; [4]", "result": "10.77% and 17.02%"}, {"measurement": "Population Fragmented Nuclei (%)", "setting": "[2]; [4]", "result": "14.61% and 11.16%"}, {"measurement": "Population Healthy Nuclei (%)", "setting": "[2]; [4]", "result": "48.88% and 68.67%"}, {"measurement": "Population Hoechst High Intensity Objects (%)", "setting": "[2]; [4]", "result": 0, "unit": "%"}, {"measurement": "Population Membrane Permeable-Phenotype (%)", "setting": "[2]; [4]", "result": "3.45% and 10.62%"}, {"measurement": "Population Mitochondria Different-Phenotype (%)", "setting": "[2]; [4]", "result": "29.89% and 25%"}, {"measurement": "Population Mitotic Cells (%)", "setting": "[2]; [4]", "result": "89.23% and 82.98%"}, {"measurement": "Population Normal (%)", "setting": "[2]; [4]", "result": 100, "unit": "%"}, {"measurement": "Population Pyknosed Nuclei (%)", "setting": "[2]; [4]", "result": "36.52% and 20.17%"}, {"measurement": "Population Tubulin-Different-Phenotype (%)", "setting": "[2]; [4]", "result": "58.62% and 66.88%"}, {"measurement": "Total Cell Count", "setting": "[2]; [4]", "result": "178 and 233"}, {"measurement": "Population Apoptotic (%)", "setting": "[2]; [5]", "result": "0% and 16.67%"}, {"measurement": "Population Fragmented Nuclei (%)", "setting": "[2]; [5]", "result": "10.95% and 4.57%"}, {"measurement": "Population Healthy Nuclei (%)", "setting": "[2]; [5]", "result": "74.29% and 80.2%"}, {"measurement": "Population Hoechst High Intensity Objects (%)", "setting": "[2]; [5]", "result": 0, "unit": "%"}, {"measurement": "Population Membrane Permeable-Phenotype (%)", "setting": "[2]; [5]", "result": "5.77% and 1.9%"}, {"measurement": "Population Mitochondria Different-Phenotype (%)", "setting": "[2]; [5]", "result": "7.05% and 6.33%"}, {"measurement": "Population Mitotic Cells (%)", "setting": "[2]; [5]", "result": "100% and 83.33%"}, {"measurement": "Population Normal (%)", "setting": "[2]; [5]", "result": 100, "unit": "%"}, {"measurement": "Population Pyknosed Nuclei (%)", "setting": "[2]; [5]", "result": "14.76% and 15.23%"}, {"measurement": "Population Tubulin-Different-Phenotype (%)", "setting": "[2]; [5]", "result": "15.38% and 12.66%"}, {"measurement": "Total Cell Count", "setting": "[2]; [5]", "result": "210 and 197"}, {"measurement": "Population Fragmented Nuclei (%)", "setting": "[2]; [6]", "result": "20.69% and 12.5%"}]}]}
